Rows were chosen to be rich in hits. Some 1.8% of all compounds tested hit in one or more screens of this group.
TLR9-MyD88 block – inhibitors of TLR9-MyD88 association in cells, primary screen, cell-based, CHO, BLA complementation, fluorescence; Toll-like receptor 9 (Homo sapiens) + Myeloid differentiation primary response protein …; CCF4 FRET ratio; inhibition, % at 4.98 µM; 340,000 tested, 0.21% active; AID 504734, 2011;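 active means inhibition above the mean over all tested compounds plus 3 SD, cut at about 21% in these data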;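 further: 0% = DMSO only wells and 100% = clavulanate BLA inhibitor control wells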
NOD2-RIPK2 inh – NOD2-RIPK2 binding disruptors in cells, primary screen, fluorescence, CHO cells, BLA complementation. CCF4 ratio. inhibition, % at 4.98 µM. AID 624267, 2012. Receptor-interacting serine/threonine-protein kinase 2 (Homo sapiens), O43353. 360,000 tested, 0.38% active; in the data active means inhibition above about 21%;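 further: 0% = vehicle only and 100% = reference blocker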
TLR4-MyD88 BLA – inhibitors of TLR4-MyD88 association in cells, primary screen, cell-based, HeLa CL3-4, BLA complementation, FRET ratio; 200,000 tested, 0.18% active; AID 861, 2007; Toll-like receptor 4 (Homo sapiens) + Myeloid differentiation primary response protein …; HeLa CL3-4 TLR4/MyD88 BLA complementation; inhibition, % at 8.4 µM; in the data active means inhibition above about 25%;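 further: 0% = vehicle and 100% = reference inhibitor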
MC4R ag barr – MC4R agonists recruiting beta-arrestin, primary screen, cell-based, luminescence, agonist arm of biased-ligand search. Melanocortin receptor 4 (Homo sapiens), P32245. U2OS MC4R beta-arrestin complementation; percent of melanotan II response, DMSO zero. activation, % at 8.9 µM. 360,000 tested, 0.98% active;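 active means activation above a per-plate cutoff, the mean activation of sample wells on that plate plus 3 SD, cut at about 8% in these data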
MC4R antag cAMP – MC4R antagonists of cAMP signaling, primary screen, cell-based, TR-FRET, antagonist arm of biased-ligand search; MC4R-expressing cells, MTII-stimulated cAMP, LANCE TR-FRET; inhibition, % at 6.5 µM; 360,000 tested, 0.48% active; AID 540295, 2011;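 active means inhibition above its plate's cutoff, the mean of tested wells on that plate plus 3 SD, cut at about 29% in these data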;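 further: 0% = Melanotan II alone and 100% = Melanotan II plus saturating MCL0020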
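Material: U2OS-MC4R stable cell line | Reagent: Melanotan II challenge after compound preincubation | Doses: One concentration, 6.5 µM nominal | Incubation: 30-min compound preincubation, 1-h Melanotan II challenge, 1-h detection, room temperature | Signal: TR-FRET cAMP assay | Replicates: One well per compound, no replicates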
TLR9-MyD88 cf – TLR9-MyD88 association inhibitors, retest, confirmation, cell-based, CHO, BLA complementation, fluorescence, triplicate | shares compounds with TLR9-MyD88 block | CCF4 FRET ratio | inhibition, % at 4.98 µM | 680 tested, 51% active | AID 540250, 2011;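 active means mean inhibition across three repeats above about 21% taken from the earlier screen, limit read from the data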;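 further: blue over green emission ratio reports constitutive TLR9 MyD88 association via BLA complementation; 0% = DMSO vehicle wells and 100% = clavulanate BLA inhibitor wells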
BLA counter-1 – beta-lactamase reporter inhibitors in CHO cells, artefact control for TLR9-MyD88 binding inhibitor project, cell-based, fluorescence; shares compounds with TLR9-MyD88 block; CHO-BLA cells, CCF4 FRET ratio, BLA reporter; inhibition, % at 4.98 µM; 680 tested, 7% active; AID 540251, 2011;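 active means mean inhibition above a 50% cutoff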;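 further: counterscreen of TLR9-MyD88 hits on CMV-driven BLA in CHO-K1 cells; 0% = DMSO alone and 100% = clavulanate blocking BLA; higher means less blue over green ratio so more BLA blockade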
TLR9 CHO tox – CHO cell viability loss – luminescence, single concentration, cytotoxicity control for TLR9-MyD88 binding inhibitor project; 680 tested, 39% active; TLR9-MyD88 CHO cells cytotoxicity; shares compounds with TLR9-MyD88 block; inhibition, % at 4.98 µM; in the data active means inhibition above about 11%
cAMP nonselect – nonselective cAMP signaling inhibitors, parental cells, counter-screen for MC4R biased antagonist project, cell-based, TR-FRET, U2OS, forskolin, triplicate; 1,600 tested, 26% active; AID 602193, 2012; LANCE TR-FRET; shares compounds with MC4R antag cAMP; inhibition, % at 6.5 µM;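 active means mean inhibition over triplicates above the low-control well mean plus 3 SD, set per campaign, cut at about 13% in these data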;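 further: signal is single emission at 671 nm which falls as cellular cAMP rises; 0% = forskolin-stimulated wells and 100% = buffer without forskolin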
MC4R antag conf – MC4R cAMP antagonists, retest, confirmation, cell-based, TR-FRET; 1,600 tested, 27% active; inhibition, % at 6.5 µM; shares compounds with MC4R antag cAMP; MC4R-expressing cells, MTII-stimulated cAMP; in the data active means inhibition above about 29%;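 further: 0% = agonist stimulated wells alone and 100% = agonist stimulated wells plus saturating reference antagonist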
NOD2-RIPK2 conf – NOD2-RIPK2 binding disruptors, retest, confirmation, fluorescence, CHO cells, BLA complementation, triplicate; shares compounds with NOD2-RIPK2 inh; 1,200 tested, 70% active; AID 624370, 2012; inhibition, % at 4.98 µM; CCF4 FRET;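 active means mean inhibition across replicates above a set limit taken from the earlier primary screen, cut at about 21% in these data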;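 further: 0% = DMSO-only wells and the high end = clavulanate BLA-blocked wells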
BLA counter-2 – hits BLA reporter in NOD2-RIPK2 inhibitor counterscreen | shares compounds with NOD2-RIPK2 inh | CHO BLA reporter, CCF4 FRET ratio | inhibition, % at 4.98 µM | 1,200 tested, 57% active | AID 624371;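 active means mean inhibition above the low-control mean inhibition plus three low-control SD, cut at about 11% in these data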;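 further: 0% = DMSO only wells and 100% = clavulanate high control wells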
Numbers without * were called inactive; x = no result shown.

SMILES	TLR9-MyD88 block	NOD2-RIPK2 inh	TLR4-MyD88 BLA	MC4R ag barr	MC4R antag cAMP	TLR9-MyD88 cf	BLA counter-1	TLR9 CHO tox	NOD2-RIPK2 conf	BLA counter-2	others
O=C(COc1ccc(Br)cc1)NCCCNC(=O)c1ccncc1	5	-9	x	-3	6	x	x	x	x	x
COc1ccc(/C=C(/NC(=O)c2ccccc2Cl)C(=O)O)cc1	-2	-10	-8	-2	4	x	x	x	x	x
Nc1ccc2nc(-c3ccccc3)cnc2c1	39*	44*	x	-2	4	30*	34	-2	57*	63*
COc1cc(/C=C/C(O)=C/C(=O)/C=C/c2ccc(O)cc2)ccc1O	34*	49*	x	2	11	25*	22	-1	57*	56*
CCn1c(=O)c([N+](=O)[O-])c(Cl)c2ccccc21	44*	88*	9	-3	21	62*	9	96*	96*	22*
CCOc1ccc(C2C=C(c3ccc(C)cc3)Nc3nnnn32)cc1 (centres undefined)	62*	45*	3	0	3	-1	-3	2	-4	0
O=C(Nc1ccc(Cl)cc1)Nc1cccc2nsnc12	21*	21*	x	3	12	15	15	0	35*	36*
CC(OC(=O)/C(C#N)=C/c1ccc(N(C)C)cc1)C(=O)NCc1ccco1 (centres undefined)	24*	4	x	-2	73*	8	9	-4	x	x	cAMP nonselect=41*;MC4R antag conf=78*
N#C/C(=C/c1ccc(N2CCCCCC2)o1)c1ccc(Cl)cc1	24*	39*	21	2	19	9	9	84*	28*	14*
O=[N+]([O-])c1c(Nc2ccc(O)cc2)cc(Cl)c2nonc12	49*	122*	x	-7	-43	60*	-17	97*	120*	25*
Cc1ccc(OCC(=O)Nc2cnn(CCCC(=O)O)c2)c([N+](=O)[O-])c1	2	7	7	1	-10	x	x	x	x	x
COc1ccc2ccccc2c1/C=N/NC(=O)c1sc(N)c(C#N)c1C	21*	22*	-4	10*	-11	8	0	5	3	5
COc1ccc(-c2cc(C(=O)Nc3c(C)n(C)n(-c4ccccc4)c3=O)c3ccccc3n2)cc1	-4	-13	x	0	4	x	x	x	x	x
Cc1cc(C)nc(SCC(=O)NN=Cc2ccc(C)o2)n1	-1	-1	x	-1	13	x	x	x	x	x
CSCCC(NC(=O)CCNC(=O)c1ccccc1Cl)c1nc2ccccc2[nH]1 (centres undefined)	1	-2	x	-3	6	x	x	x	x	x
Cc1[nH]c2ccccc2c1/C=N/NC(=O)c1cccc(Br)c1	-5	-8	x	-1	-3	x	x	x	x	x
CCOC(=O)c1c(NC(C)=O)sc2c1CCC(C=O)=C2Sc1ccccc1	22*	35*	20	-2	-12	18	3	37*	67*	20*
COCCn1c2nc(=O)n(-c3ccccc3)c(=O)c-2nc2ccccc21	23*	36*	x	-4	-11	10	14	2	32*	32*
Nc1ccc2nc(-c3ccccc3)c(-c3ccccc3)nc2c1	38*	44*	x	-1	1	33*	35	2	60*	68*
O=c1[nH]c(=O)n(Cc2ccc(Oc3ccccc3)cc2)cc1Br	-3	-2	x	-1	-6	x	x	x	x	x
Cc1ccccc1-n1sc2cc(F)ccc2c1=O	36*	34*	0	0	7	21*	3	100*	47*	19*
O=C1C(SCCO)=C(SCCO)C(=O)c2ccccc21	64*	84*	x	-4	97*	84*	17	99*	92*	34*	cAMP nonselect=102*;MC4R antag conf=143*
O=C(Nc1ccc(C(=O)N2CCCc3ccccc32)cc1)c1cccs1	7	-2	x	1	10	x	x	x	x	x
CCC(=O)Nc1ccc(Cl)c(NC(=S)NC(=O)c2ccco2)c1	10	-10	-4	-3	-2	x	x	x	x	x
O=C(Cn1sc2ccccc2c1=O)Nc1ccc(Br)cc1	31*	28*	x	-2	4	17	0	81*	34*	6
O=C(NCCN1C(=O)S/C(=C\c2ccc(Cl)c([N+](=O)[O-])c2)C1=O)C1=COCCO1	24*	39*	x	-4	29*	11	2	5	63*	-2	cAMP nonselect=9;MC4R antag conf=8
O=c1c(Cl)c(Cl)cnn1-c1ccccc1	24*	23*	24	5	28	21*	13	98*	35*	9
CCOc1ccccc1NC(=O)Cn1cnc2c(cnn2-c2ccc(C)c(C)c2)c1=O	6	-3	4	-1	8	x	x	x	x	x
S=c1[nH]ncc2ccccc12	-21	4	2	-1	-9	x	x	x	x	x

Screening results deposited in PubChem by The Scripps Research Institute Molecular Screening Center.
